The source of these data is ChEMBL document CHEMBL1130343, “Folate-based inhibitors of thymidylate synthase: synthesis and antitumor activity of gamma-linked sterically hindered dipeptide analogues of 2-desamino-2-methyl-N10-propargyl-5,8-dideazafolic acid (ICI 198583)” (J Med Chem, 1997).

pIC50, pKi: −log10 of the molar value.

The species named for experiment [1] is Mus musculus. Nature of the experiment: Compound was tested for inhibition of L1210:1565 cell growth in mouse. In kind it is functional, organism-based. In short, it runs like this: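 Growth inhibition measured in L1210:1565, a mouse L1210 mutant line with an impaired reduced folate/MTX transport carrier. The line was selected for resistance to CI-920, an RFC-transported agent, and is cross-resistant to MTX. Result expressed as IC50.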

The species named for experiment [2] is Mus musculus. The experiment can be described thus: Compound was tested for inhibition of L1210 cell growth in mouse. It counts as functional, organism-based.
The test system of the next experiment is WIL2. The experiment can be described thus: Compound was tested for inhibition of human W1L2 cell growth. In kind it is functional, cell-based.
The species named for experiment [3] is Mus musculus. Nature of the experiment: Compound was tested for inhibition of L1210:R D1694 cell growth in mouse. The settings on record: L1210 (RD1694). It counts as functional, organism-based.
The target in the next experiment is Thymidylate synthase (Mus musculus, UniProt P07607). Nature of the experiment: Inhibition of Thymidylate Synthase(TS) from mouse L1210 cells. It counts as cell-based. As to conditions: read-out: Ki app.
Chain of Thymidylate synthase (P07607 whole entry): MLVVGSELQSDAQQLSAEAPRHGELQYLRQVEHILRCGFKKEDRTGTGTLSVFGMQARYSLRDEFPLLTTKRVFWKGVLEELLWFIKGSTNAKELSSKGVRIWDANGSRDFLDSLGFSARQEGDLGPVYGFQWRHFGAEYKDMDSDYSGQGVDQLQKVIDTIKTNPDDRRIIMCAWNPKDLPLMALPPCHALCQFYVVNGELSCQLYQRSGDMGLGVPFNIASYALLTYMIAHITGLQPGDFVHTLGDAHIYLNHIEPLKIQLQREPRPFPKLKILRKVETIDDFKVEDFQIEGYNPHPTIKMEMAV

As for `C#CCN(Cc1ccc2nc(C)nc(O)c2c1)c1ccc(C(=O)N[C@@H](CCC(=O)NC(C)(C)C(=O)O)C(=O)O)cc1`, the pIC50 is 4.15 in the experiment filed under Mus musculus [1], 5.60 in the experiment listed under Mus musculus [2], 6.51 in the experiment with WIL2 and 5.15 in the experiment listed under Mus musculus [3]. Also, on Thymidylate synthase, the pKi is 7.38.

A word on the pIC50: it is −log10 of the IC50, conventionally taken in molar units. The pKi is −log10 of the Ki, conventionally taken in molar units.
